Experimental data published in ChEMBL document CHEMBL4028810, “Synthesis and biological evaluation of novel chalcone derivatives as a new class of microtubule destabilizing agents” (Eur J Med Chem, 2017).
Calls of active or inactive are those of the source. No cut-off for these calls is given here.

How the values were obtained:
[1] = test system: NCI-H460; experiment: Cytotoxicity against human NCI-H460 cells after 48 hrs by MTT assay; assay type: functional, cell-based; conditions: NCI-H460, 48 h
Method in brief: (§1)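 Log-phase cells were seeded at about 1 × 10⁵ cells/mL in 96-well plates and allowed to settle 12 h at 37 °C in 5% CO₂. Compounds were added at five concentrations for 48 h. Absorbance was read at dual wavelength 570/630 nm. Survival was expressed as a percentage of control, and IC50 was calculated by the Bliss method (n = 5). Each test was run in triplicate.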

[2] = test system: HepG2; experiment: Cytotoxicity against human HepG2 cells after 48 hrs by MTT assay; assay type: functional, cell-based; conditions: HepG2, 48 h; method in brief: as §1
[3] = test system: MGC-803; experiment: Cytotoxicity against human MGC803 cells after 48 hrs by MTT assay; assay type: functional, cell-based; conditions: MGC-803, 48 h; method in brief: as §1
[4] = test system: SK-OV-3; experiment: Cytotoxicity against human SKOV3 cells after 48 hrs by MTT assay; assay type: functional, cell-based; conditions: SK-OV-3, 48 h; method in brief: as §1
[5] = test system: T-24; experiment: Cytotoxicity against human T24 cells after 48 hrs by MTT assay; assay type: functional, cell-based; conditions: T-24, 48 h; method in brief: as §1
[6] = test system: L02; experiment: Cytotoxicity against human HL7702 cells after 48 hrs by MTT assay; assay type: cell-based; conditions: L02, 48 h; method in brief: as §1
[7] = species on record: Sus scrofa; experiment: Inhibition of porcine brain tubulin polymerization at 15 uM measured at 1 min interval for 40 mins by spectrophotometric method
Method in brief: (§2)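 Purified brain tubulin, final 3.0 mg/mL, was added to start the reaction in 80 mM PIPES pH 6.9, 2.0 mM MgCl₂, 0.5 mM EGTA, 1 mM GTP and 10.2% glycerol, with the other components prewarmed to 37 °C. Compounds were tested at 10 or 15 µM. Polymerization at 37 °C was followed as absorbance at 340 nm over 40 min.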

[8] = test system: A549/TR; experiment: Cytotoxicity against human A549/TR cells after 48 hrs by MTT assay; assay type: functional, cell-based; method in brief: as §1
[9] = test system: HeLa; experiment: Cytotoxicity against human HeLa cells after 48 hrs by MTT assay; assay type: functional, cell-based; method in brief: as §1
[10] = Cytotoxicity against human HeLa/TR cells after 48 hrs by MTT assay; assay type: functional, cell-based; method in brief: as §1
[11] = species on record: Sus scrofa; experiment: Inhibition of porcine brain tubulin polymerization at 10 uM measured at 1 min interval for 40 mins by spectrophotometric method; method in brief: as §2

inhibition [7] | inhibition [11] | SMILES | IC50 [1] [µM] | IC50 [2] [µM] | IC50 [3] [µM] | IC50 [4] [µM] | IC50 [5] [µM] | IC50 [6] [µM] | IC50 [8] [µM] | IC50 [9] [µM] | IC50 [10] [µM]
Active | – | COc1ccccc1NC(=O)COc1cc(/C=C/C(=O)c2ccc(OC)c3c2OC(C)(C)C=C3)ccc1OC | 5.48 | 7.35 | 6.72 | 8.24 | 7.84 | > 50 | – | – | –
– | – | COc1ccc(/C=C/C(=O)c2ccc(OC)c3c2OC(C)(C)C=C3)cc1OCC(=O)Nc1ccc(F)cc1 | 14.2 | 14.1 | 13.5 | 13.9 | 17.6 | > 50 | – | – | –
– | – | COc1ccc(/C=C/C(=O)c2cc(OC)c(OC)c(OC)c2)cc1OCC(=O)Nc1ccccc1F | 6.71 | 7.58 | 8.09 | 9.51 | 10.7 | > 50 | – | – | –
– | – | COc1ccc(/C=C/C(=O)c2cc(OC)c(OC)c(OC)c2)cc1OCC(=O)Nc1ccc(O)cc1 | > 50 | > 50 | 36.6 | > 50 | > 50 | > 50 | – | – | –
– | – | COc1ccc(/C=C/C(=O)c2cc(OC)c(OC)c(OC)c2)cc1OCC(=O)Nc1ccc(Cl)cc1 | 20.1 | 20.5 | 26.3 | 27.2 | 21.7 | > 50 | – | – | –
– | Active | CC(=O)O[C@H]1C(=O)[C@@]2(C)[C@H]([C@H](OC(=O)c3ccccc3)[C@]3(O)C[C@H](OC(=O)[C@H](O)[C@@H](NC(=O)c4ccccc4)c4ccccc4)C(C)=C1C3(C)C)[C@]1(OC(C)=O)CO[C@@H]1C[C@@H]2O [PACLITAXEL] | – | – | – | – | – | – | 1.51 | 0.00821 | 1.53
– | – | COc1ccc(/C=C/C(=O)c2ccc(OC)c3c2OC(C)(C)C=C3)cc1OCC(=O)Nc1ccccc1 | 17.6 | 20.6 | 18.4 | 20.8 | 21.1 | > 50 | – | – | –
– | – | COc1ccc(/C=C/C(=O)c2ccc(OC)c3c2OC(C)(C)C=C3)cc1OCC(=O)Nc1ccc(C)cc1 | 8.77 | 9.32 | 8.23 | 9.58 | 10.1 | > 50 | – | – | –
– | – | COc1ccc(/C=C/C(=O)c2cc(OC)c(OC)c(OC)c2)cc1OCC(=O)Nc1ccccc1C | 22.9 | 26.3 | 28.4 | 28.4 | 27.1 | > 50 | – | – | –
– | – | COc1ccc(/C=C/C(=O)c2ccc(OC)c3c2OC(C)(C)C=C3)cc1OCC(=O)Nc1ccccc1C | 7.96 | 9.44 | 10.3 | 10 | 9.86 | > 50 | – | – | –
– | – | COc1ccc(/C=C/C(=O)c2cc(OC)c(OC)c(OC)c2)cc1OCC(=O)Nc1ccccc1 | 11.3 | 10.1 | 14.6 | 10.7 | 12.6 | > 50 | – | – | –
– | – | COc1ccc(/C=C/C(=O)c2ccc(OC)c3c2OC(C)(C)C=C3)cc1OCC(=O)Nc1ccccc1Br | 20 | 27.8 | 32.7 | 30.3 | 23.2 | > 50 | – | – | –
– | – | COc1ccc(/C=C/C(=O)c2ccc(OC)c3c2OC(C)(C)C=C3)cc1 [MILLEPACHINE] | 7.65 | 4.54 | 11 | 9.85 | 11.1 | 25.1 | – | – | –
– | – | COc1ccc(NC(=O)COc2cc(/C=C/C(=O)c3cc(OC)c(OC)c(OC)c3)ccc2OC)cc1 | 7.07 | 7.66 | 8.52 | 9.82 | 9.36 | > 50 | – | – | –
– | – | COc1ccc(/C=C/C(=O)c2cc(OC)c(OC)c(OC)c2)cc1OCC(=O)Nc1ccccc1Br | 10.3 | 15.2 | 14.6 | 16.8 | 19.1 | > 50 | – | – | –
– | – | COc1ccc(/C=C/C(=O)c2ccc(OC)c3c2OC(C)(C)C=C3)cc1OCC(=O)Nc1ccc(Cl)cc1 | 12.9 | 15.4 | 19.4 | 20 | 17.1 | > 50 | – | – | –
– | – | COc1ccc(/C=C/C(=O)c2cc(OC)c(OC)c(OC)c2)cc1OCC(=O)Nc1ccc(Br)cc1 | 10.3 | 10.5 | 12.9 | 13.1 | 11.6 | > 50 | – | – | –
– | – | COc1ccc(/C=C/C(=O)c2ccc(OC)c3c2OC(C)(C)C=C3)cc1OCC(=O)Nc1ccccc1Cl | 13 | 11.8 | 14.2 | 14.6 | 15.4 | > 50 | – | – | –
– | – | COc1ccccc1NC(=O)COc1cc(/C=C/C(=O)c2cc(OC)c(OC)c(OC)c2)ccc1OC | 12.1 | 13.6 | 14.9 | 16.2 | 17.4 | > 50 | – | – | –
– | – | COc1ccc(/C=C/C(=O)c2ccc(OC)c3c2OC(C)(C)C=C3)cc1OCC(=O)Nc1ccc(Br)cc1 | 20.5 | 22.7 | 17.2 | 19 | 19.9 | > 50 | – | – | –
– | – | COc1ccc(/C=C/C(=O)c2ccc(OC)c3c2OC(C)(C)C=C3)cc1OCC(=O)Nc1ccccc1F | 17 | 19.1 | 20.6 | 18.7 | 17.5 | > 50 | – | – | –
– | – | COc1ccc(NC(=O)COc2cc(/C=C/C(=O)c3ccc(OC)c4c3OC(C)(C)C=C4)ccc2OC)cc1 | 8.56 | 8.99 | 6.73 | 9.02 | 9.51 | > 50 | – | – | –
– | – | COc1ccc(/C=C/C(=O)c2cc(OC)c(OC)c(OC)c2)cc1OCC(=O)Nc1ccc(C)cc1 | 7.69 | 8.97 | 10.3 | 10.3 | 11.6 | > 50 | – | – | –
– | – | COc1ccc(/C=C/C(=O)c2ccc(OC)c3c2OC(C)(C)C=C3)cc1OCC(=O)Nc1ccc(O)cc1 | 18 | 15.6 | 20.9 | 14.5 | 18.3 | > 50 | – | – | –
– | – | COc1ccc(/C=C/C(=O)c2cc(OC)c(OC)c(OC)c2)cc1OCC(=O)Nc1ccc(F)cc1 | 19.2 | 21.2 | 20.9 | 22.5 | 24.7 | > 50 | – | – | –
– | Active | COc1ccc(/C=C\c2cc(OC)c(OC)c(OC)c2)cc1O | – | – | – | – | – | – | – | – | –
